Data set [1] concerns Human immunodeficiency virus 1. Description: Antiretroviral activity against HIV1 in human MT4 cells assessed as reduction in virus-induced cytopathogenicity by MTT assay. The class given is functional, organism-based. To be noted: Human immunodeficiency virus 1, MT4. In outline:
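MT-4 cells infected with HIV-1; MTT read-out of viability; EC50 taken as concentration giving 50% protection from virus-induced cytopathogenicity. Mean of three separate experiments, variation among triplicates under 10%.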
A general note: Protection from cytopathic effect is a common read-out in antiviral testing.

Data set [2] is described as follows: Selectivity index, ratio of CC50 for human MT4 cells to EC50 for HIV1. The class given is toxicity, cell-based. To be noted: read-out: Ratio CC50/EC50.
A short description of data set [3]: Cytotoxicity against human MT4 cells by MTT assay. The class given is cell-based. In outline:
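Mock-infected MT-4 cells; viability by MTT method; CC50 taken as concentration reducing viability by 50%. Mean of three separate experiments, variation among triplicates under 10%.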
For orientation: Tetrazolium dyes change colour on reduction, which living cells bring about.

The test system of data set [4] is HIV-1 K103N/Y181C mutant (Human immunodeficiency virus 1). Description: Antiviral activity against HIV1 with reverse transcriptase K103N/Y181C mutation in human MT4 cells assessed as reduction of virus-induced cytopathogenicity by MTT assay. To be noted: for EC50: Human immunodeficiency virus 1, MT4.
The subject of data set [5] is HIV-1 Y181C mutant (Human immunodeficiency virus 1). Description: Antiviral activity against HIV1 with reverse transcriptase Y181C mutation in human MT4 cells assessed as reduction of virus-induced cytopathogenicity by MTT assay. To be noted: Human immunodeficiency virus 1, MT4.
Data set [6] relates to Human immunodeficiency virus 1. Description: Antiviral activity against HIV1 in human C8166 cells assessed as reduction of p24 antigen level. The format is functional, organism-based. To be noted: Human immunodeficiency virus 1, C8166. The procedure, abridged: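 C8166 cultures infected with HIV-1; p24 antigen levels measured; EC90 taken as dose lowering p24 by 90%.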

Activity calls are given as the source filed them. The calls are words filed in the database; no cut-off is given here.

A word on the EC50: it is the concentration that produces a half-maximal response. A word on the CC50: it is the concentration at which the toxic effect on the cells reaches its halfway point. As to `FC(F)(F)c1cc(NC(=S)OCCc2ccccn2)ccc1Cl`, in data set [1], the EC50 came out at 5.5 µM. Moreover, the selectivity ratio in data set [2] amounted to 7.6. This compound had a CC50 in data set [3] of 42 µM.
For `S=C(Nc1ccccc1)OCCc1ccccc1`, the EC50 in data set [1] was 6 µM. Also, in data set [2], the selectivity ratio stood at 17.
Regarding `S=C(Nc1ccc(Cl)cc1)OCCc1ccccn1`, the EC50 in data set [1] turned out to be 0.1 µM. In data set [2], the selectivity ratio is 520. Besides, the CC50 in data set [3] worked out at 52 µM.
As to `COc1ccc(NC(=S)OCCc2ccncc2)cc1`, the EC50 in data set [1] is more than 59 µM. In addition, in data set [2], the selectivity ratio is less than 1. The same compound returned a CC50 in data set [3] of 59 µM.
`Fc1cccc(F)c1NC(=S)OCCc1ccccn1`: the EC50 in data set [1] was 38 µM. The selectivity ratio in data set [2] was more than 2.6. Also, the CC50 in data set [3] was more than 100 µM.
On to `Cc1ccc(NC(=S)OCCc2ccccn2)cc1Cl`, for which, in data set [1], the EC50 came out at 0.7 µM. Moreover, the selectivity ratio in data set [2] was 84. The compound further came in with a half-maximal cytotoxic concentration (CC50) in data set [3] of 59 µM.
For the compound `S=C(Nc1ccccc1)OCCc1ccccn1`, the EC50 in data set [1] is 7.4 µM. The selectivity ratio in data set [2] is more than 14. Moreover, the CC50 in data set [3] is more than 100 µM.
Take `O=[N+]([O-])c1ccc(NC(=S)OCCc2ccncc2)cc1`: the half-maximal effective concentration (EC50) in data set [1] was more than 100 µM. The same compound displayed a CC50 in data set [3] of more than 100 µM.
Consider `O=C1Nc2ccc(Cl)cc2[C@@](C#CC2CC2)(C(F)(F)F)O1` [EFAVIRENZ], for which the EC50 in data set [4] was found to be 0.04 µM; in data set [5], 0.01 µM.
For `S=C(Nc1ccc(Cl)cc1Cl)OCCc1ccccn1`, in data set [1], the EC50 was determined as 2.9 µM. Also, in data set [2], the selectivity ratio was more than 34. The compound further gave a CC50 in data set [3] of more than 100 µM.
Regarding `Cc1ccccc1NC(=S)OCCc1ccccn1`, the EC50 in data set [1] was determined as 69 µM. The selectivity ratio in data set [2] was more than 1.4. This compound also had a CC50 in data set [3] of more than 100 µM.
Taken in the same sequence, the figures for `CC(C)c1ccc(NC(=S)OCCc2ccccn2)cc1` were more than 45 µM, less than 1 and 45 µM.
Turning to `FC(F)(F)c1ccc(NC(=S)OCCc2ccccn2)cc1`, the EC50 in data set [1] is 13 µM. The selectivity ratio in data set [2] amounted to 3.8. The CC50 in data set [3] amounted to 50 µM.
Turning to `O=[N+]([O-])c1cc(NC(=S)OCCc2ccccn2)ccc1Cl`, in data set [1], the EC50 is 0.1 µM. Further, the selectivity ratio in data set [2] came out at 410. This compound also returned a CC50 in data set [3] of 41 µM.
On to `CCc1ccc(NC(=S)OCCc2ccccn2)cc1`, for which the EC50 in data set [1] is 10 µM. The selectivity ratio in data set [2] was 4.4. This compound also yielded a CC50 in data set [3] of 44 µM.
Take `O=[N+]([O-])c1cccc(NC(=S)OCCc2ccccn2)c1`: the EC50 in data set [4] turned out to be 91 µM; in data set [1] it was 1.6 µM; in data set [5] it was 87 µM. The selectivity ratio in data set [2] is 63. In addition, it took 100 µM to reach half-maximal cytotoxicity in data set [3] (CC50).
Take `COc1ccc(NC(=S)OCCc2ccccc2)cc1`: the EC50 in data set [1] stood at 17 µM. The selectivity ratio in data set [2] was 2.1.
As to `S=C(Nc1ccccc1Cl)OCCc1ccccn1`, the EC50 in data set [1] was 43 µM. Moreover, the selectivity ratio in data set [2] is more than 2.3. Besides, in data set [3], the half-maximal cytotoxic concentration (CC50) is more than 100 µM.
Consider `O=[N+]([O-])c1ccc(NC(=S)OCCc2ccccc2)cc1`, for which the EC50 in data set [1] turned out to be 0.9 µM. Besides, the selectivity ratio in data set [2] was more than 111. In data set [3], this compound came in with a CC50 of more than 100 µM.
The term EC90 denotes the concentration needed for an effect of 90%. Take `S=C(NCCc1ccccn1)Nc1ccc(Br)cn1` [TROVIRDINE]: the EC90 in data set [6] was 0.015 µM. Moreover, the selectivity ratio in data set [2] turned out to be 3000.
`Cc1ccc(NC(=S)OCCc2ccccc2)cc1`: in data set [1], the EC50 was 4.3 µM. Besides, the selectivity ratio in data set [2] is more than 23. The compound further yielded a CC50 in data set [3] of more than 100 µM.
Turning to `N#Cc1ccc(NC(=S)OCCc2ccccn2)cc1`, the EC50 in data set [1] was determined as 0.2 µM. For the same compound, the selectivity ratio in data set [2] is 225. In addition, in data set [3], half-maximal cytotoxicity (CC50) was put at 45 µM.
As for `Fc1ccc(F)c(NC(=S)OCCc2ccccn2)c1`, the EC50 in data set [1] came to 9 µM. In data set [2], the selectivity ratio was more than 11. The same compound came in with a CC50 in data set [3] of more than 100 µM.
Turning to `S=C(Nc1ccc(Br)cc1)OCCc1ccccn1`, the outcome in data set [4] was inactive. Also, the 50% effective concentration (EC50) in data set [1] amounted to 0.2 µM; in data set [5] it was 20 µM. Moreover, the selectivity ratio in data set [2] worked out at 185. Moreover, the CC50 in data set [3] was found to be 37 µM.
As for `Cc1ccc(NC(=S)OCCc2ccccn2)cc1`, the EC50 in data set [1] was found to be 1.7 µM. The selectivity ratio in data set [2] was 44. In data set [3], this compound gave a CC50 of 75 µM.
`Cc1ccc(NC(=S)OCCc2ccncc2)cc1`: in data set [1], the EC50 is 63 µM. In data set [2], the selectivity ratio is more than 1.6. This compound had a CC50 in data set [3] of more than 100 µM.
Take `COc1ccc(NC(=S)OCCc2ccccn2)cc1`: in data set [1], the EC50 was determined as 5.6 µM. The selectivity ratio in data set [2] came to 8.6. Also, the CC50 in data set [3] is 48 µM.
On to `S=C(Nc1cccc(Cl)c1)OCCc1ccccn1`, for which the EC50 in data set [1] was 1.4 µM. In addition, the selectivity ratio in data set [2] is 34. Half-maximal cytotoxicity in data set [3] (CC50) was put at 47 µM.
On the same counts, the results for `CN(C)c1ccc(NC(=S)OCCc2ccccn2)cc1` are more than 60 µM, less than 1 and 60 µM.
On the same counts, the results for `Cc1cccc(NC(=S)OCCc2ccccn2)c1` are 7.7 µM, more than 13 and more than 100 µM.
Take `S=C(Nc1ccc(Cl)cc1)OCCc1ccccc1`: the EC50 in data set [1] turned out to be 0.5 µM. Besides, in data set [2], the selectivity ratio was more than 200. In data set [3], this compound showed a CC50 of more than 100 µM.
With `CC(=O)c1ccc(NC(=S)OCCc2ccccn2)cc1`, in data set [1], the EC50 was more than 100 µM. The same compound came in with a CC50 in data set [3] not below 100 µM.
For the compound `Fc1cc(F)cc(NC(=S)OCCc2ccccn2)c1`, the EC50 in data set [1] was 9 µM. For the same compound, the selectivity ratio in data set [2] is more than 11. In data set [3], this compound showed a half-maximal cytotoxic concentration (CC50) of more than 100 µM.
On the same counts, the results for `S=C(Nc1ccccc1)OCCc1cccs1` are 14 µM, more than 7.1 and more than 100 µM.
For `S=C(Nc1ccc(Cl)cc1)OCCc1ccncc1`, the EC50 in data set [1] is more than 70 µM. Further, the selectivity ratio in data set [2] is less than 1. Besides, in data set [3], the CC50 was 70 µM.
On the same counts, the results for `Fc1ccc(NC(=S)OCCc2ccccn2)cc1` are 1.2 µM, more than 83 and more than 100 µM.
For the compound `S=C(Nc1ccc(I)cc1)OCCc1ccccn1`, the EC50 in data set [1] was found to be 0.5 µM. For the same compound, the selectivity ratio in data set [2] amounted to 68. The same compound registered a CC50 in data set [3] of 34 µM.
Regarding `Fc1cccc(NC(=S)OCCc2ccccn2)c1`, in data set [1], the EC50 worked out at 1.1 µM. In data set [2], the selectivity ratio was not below 91. The CC50 in data set [3] is not below 100 µM.
On the same counts, the results for `S=C(Nc1ccc(Cl)c(Cl)c1)OCCc1ccccn1` are 0.2 µM, 200 and 40 µM.
With `O=[N+]([O-])c1ccc(NC(=S)OCCc2ccccn2)cc1`, the EC50 in data set [1] turned out to be 0.7 µM. For the same compound, the EC90 in data set [6] was 0.8 µM. Further, the selectivity ratio in data set [2] was more than 143. For the same compound, the CC50 in data set [3] was more than 100 µM.

The record behind these values is ChEMBL document CHEMBL1156535, “Thiocarbamates as non-nucleoside HIV-1 reverse transcriptase inhibitors. Part 1: Parallel synthesis, molecular modelling and structure-activity relationship studies on O-[2-(hetero)arylethyl]-N-phenylthiocarbamates” (Bioorg Med Chem, 2008).
